Activity calls are given as the source filed them.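 The calls were made as follows, unless noted: active = NADPH fluorescence slope more negative than the mean of all samples by about 3 SD, 99.7% confidence; inactive = the rest.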
Legend:
[1] = inhibitors of TNFa-induced NFkB p65 translocation, primary screen, imaging, HUVEC, MLSMR starter and 10KST1 sets (AID 438;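 active = inhibition above 20% together with a positive visual image hit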;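 also: compound added about 3h40 before a 20 min TNFalpha stimulation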;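 as to inhibition: signal is the nuclear over cytoplasmic p65 intensity ratio per well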); conditions: HUVEC TNFa-induced p65 nuclear translocation; cell count: measured here: nuclei count (cytotoxicity indicator), at 2.08 µM; inhibition: at 2 µM, stronger effect = higher value, 0% TNFa-plus-vehicle, 100% no-TNFa wells
[2] = reduction of polyQ htt aggregates in cells – imaging, exon1htt(103Q)mCFP cells, high-content imaging, primary screen (AID 483;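 active = visual image review flags a hit and inhibition of aggregation exceeds 20%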;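 also: compound exposure lasted 3 days before fixation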;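 as to nuclei count: percent of the per-plate median nuclei count of sample wells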); conditions: exon1htt(103Q)mCFP cell line, aggregate imaging, at 2 µM; inhibition of aggregation: stronger effect = higher value; nuclei count: measured here: cell count, toxicity
[3] = endothelial E-selectin expression blockers – imaging, HUVEC, immunofluorescence, MLSMR starter and 10KST1 sets, primary screen (AID 487;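 active = visually confirmed hit in the image check and inhibition above 20%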;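 as to inhibition: signal is fraction of cell area covered by stained E-selectin grains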;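 as to nuclei count: 100% = median nuclei count of all wells on the same plate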); conditions: HUVEC TNFalpha-induced E-selectin immunofluorescence imaging, at 2 µM; inhibition: stronger effect = higher value; nuclei count: measured here: cell number, toxicity
[4] = molecular target: Voltage-gated potassium channel subunit beta-2 (Rattus norvegicus) (UniProt P62483); test: inhibitors of rat Kvbeta2 reductase activity – biochemical, NADPH fluorescence, primary screen (AID 622;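 active = fluorescence slope higher than the sample average by over 3 SD, cut at about -0.22 in these data, passing the limit was not always enough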;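 also: slope of raw intensity against log time taken from 70 to 1610 s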); conditions: recombinant KvBeta, 4-cyanobenzaldehyde reduction, at 10 µM, stronger effect = higher value
[5] = molecular target: Voltage-gated potassium channel subunit beta-2 (Rattus norvegicus) (UniProt P62483); test: enhancers of rat Kvbeta2 NADPH turnover – biochemical, NADPH fluorescence, primary screen (AID 623); conditions: Recombinant KvBeta, NADPH fluorescence decrease slope, 10 min; at 10 µM; stronger effect = lower value;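 also: fluorescence intensity change per second fitted from 20 to 320 s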
[6] = molecular target: Alpha-2C adrenergic receptor (Homo sapiens) (UniProt P18825); test: compounds altering alpha2C-coupled GIRK flux – cell-based, HEK293 alpha2C/GIRK1/2, thallium flux, primary screen (AID 624;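 active = fluorescence slope after compound addition differing from the mean of all screened samples at 99.7% confidence, in either direction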;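 also: slope of fluorescence ratio to pre-addition baseline per second over 15 to 24 s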); conditions: thallium flux BTC fluorescence, at 10 µM, actives lie on both sides
[7] = inhibitors of larval lipid processing in zebrafish, primary screen, whole organism, PED6 fluorescence, gall bladder and intestine (AID 686;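 active = a full or partial loss of lipid-probe fluorescence in the fish gall bladder, intestine or both, judged by eye; inactive = no fluorescence loss, or compound toxic to the fish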;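 also: larvae 5 to 7 days old with five fish per well; signal comes from phospholipase A2 cleavage of quenched PED6 carried via bile; overnight exposure to compound and PED6 before scoring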); conditions: Zebrafish larvae PED6 lipid processing, fluorescence scoring; screened at 20 µM (by protocol)
Procedure, shortened: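 Doses: 20 µM single dose. Test system: live zebrafish larvae aged 5-7 days, whole organism. Quantity: five larvae per well. Measured by: By-eye fluorescence microscopy. Reagent: ingested quenched lipid PED6 at 100 nM. Read-out: visual per-well fluorescence inhibition score. Times: overnight exposure of larvae to compound plus PED6.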

[8] = blockers of RIG-like receptor reporter activation – cell-based, Sendai virus stimulus, luciferase, 10K MLSCN set, TLR/RLR signaling modifier project, primary screen (AID 602276;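 active = inhibition at or above 50% at 10 µM; inactive = inhibition below 50%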;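 also: firefly luciferase from ISG56 promoter only with Renilla not read in this screen; 0% = Sendai virus plus DMSO and 100% = medium plus DMSO without virus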); conditions: HEK293 RL24 IRF3 luciferase reporter, at 10 µM, stronger effect = higher value
[9] = TLR3 IRF3 reporter activation blockers – cell-based, poly I:C stimulus, luciferase, 10K MLSCN set, primary screen (AID 602277;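 active = inhibition of the reporter signal at or above 50%; inactive = inhibition below 50%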); conditions: HEK293-TLR3 RL24 IRF3 luciferase reporter, at 10 µM, stronger effect = higher value

Sequence of Alpha-2C adrenergic receptor (Homo sapiens) (P18825 whole entry, looked up): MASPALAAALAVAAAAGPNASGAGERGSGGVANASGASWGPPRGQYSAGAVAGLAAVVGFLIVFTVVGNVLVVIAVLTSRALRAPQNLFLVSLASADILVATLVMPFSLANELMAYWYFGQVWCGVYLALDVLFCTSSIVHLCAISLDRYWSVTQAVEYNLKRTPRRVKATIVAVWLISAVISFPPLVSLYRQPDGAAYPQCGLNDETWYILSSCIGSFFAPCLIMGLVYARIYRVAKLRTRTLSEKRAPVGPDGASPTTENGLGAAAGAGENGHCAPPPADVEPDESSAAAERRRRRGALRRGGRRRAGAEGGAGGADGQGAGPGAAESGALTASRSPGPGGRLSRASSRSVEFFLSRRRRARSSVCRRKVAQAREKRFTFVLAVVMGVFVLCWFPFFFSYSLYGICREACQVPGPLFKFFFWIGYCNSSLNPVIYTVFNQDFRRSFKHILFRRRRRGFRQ
Sequence of Voltage-gated potassium channel subunit beta-2 (Rattus norvegicus) (P62483 whole entry, looked up): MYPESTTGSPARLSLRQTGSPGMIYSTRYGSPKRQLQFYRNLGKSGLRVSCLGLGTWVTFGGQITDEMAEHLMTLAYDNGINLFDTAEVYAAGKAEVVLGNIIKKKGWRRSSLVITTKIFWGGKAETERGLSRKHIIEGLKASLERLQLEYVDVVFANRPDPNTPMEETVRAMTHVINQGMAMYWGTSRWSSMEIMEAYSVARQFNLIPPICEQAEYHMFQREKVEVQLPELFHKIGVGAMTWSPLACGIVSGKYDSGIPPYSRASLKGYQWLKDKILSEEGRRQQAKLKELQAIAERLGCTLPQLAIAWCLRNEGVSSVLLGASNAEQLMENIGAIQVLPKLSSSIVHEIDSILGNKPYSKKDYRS

SMILES	cell count [1]	inhibition [1]	inhibition of aggregation [2]	nuclei count [2]	inhibition [3]	nuclei count [3]	fluorescence slope [4]	NADPH fluorescence slope [5]	slope [6]	outcome [7]	inhibition [8]	inhibition [9]
Cc1cc(NC(=O)CSc2nc(C3CCCCC3)nc3ccccc23)no1	725	-4.4% (inactive)	-20.3% (inactive)	110%	-10.7% (inactive)	106%	-0.378 (inactive)	-5.4e-05 (inactive)	0.00411 (inactive)	inactive	12.9% (inactive)	15.3% (inactive)
NC(=O)c1ccsc1NC(=O)COC(=O)Cc1ccsc1	246	-18.9% (inactive)	17.1% (inactive)	81%	26.2% (inactive)	75.6%	-0.453 (inactive)	-4.6e-05 (inactive)	0.00509 (inactive)	inactive	9.36% (inactive)	10.7% (inactive)
CC12CCC(C(=O)N3CCN(C(=O)C45CCC(C)(C(=O)O4)C5(C)C)CC3)(OC1=O)C2(C)C	575	-8.7% (inactive)	-6.1% (inactive)	108%	-42.4% (inactive)	140%	-0.391 (inactive)	-7.7e-05 (inactive)	0.00544 (inactive)	inactive	-54.1% (inactive)	99.3% (active)
CCCN1CCN(C(=O)Cn2cccc2C(=O)c2ccccc2)CC1	568	5.4% (inactive)	-4.9% (inactive)	109%	-0.1% (inactive)	108%	-0.405 (inactive)	-5.8e-05 (inactive)	0.00424 (inactive)	inactive	7.77% (inactive)	11.7% (inactive)
COc1cc(-c2nc(S(=O)(=O)c3ccc(C)cc3)c(N(C)C)o2)cc(OC)c1OC	432	-6.3% (inactive)	-5.1% (inactive)	105%	-57% (inactive)	108%	-0.386 (inactive)	-9.2e-05 (inactive)	0.00686 (inactive)	inactive	-11.7% (inactive)	-7.3% (inactive)
CCCn1c(SCC(=O)NC(=O)NCc2ccco2)n[nH]c1=O	424	3.7% (inactive)	-7.6% (inactive)	73.3%	-178% (inactive)	117%	-0.39 (inactive)	-3.4e-05 (inactive)	0.00519 (inactive)	inactive	2.79% (inactive)	15.3% (inactive)
Cc1c(CNCc2cccs2)c(C(=O)O)c(C)n1Cc1ccccc1	451	5.5% (inactive)	3.1% (inactive)	115%	-30.9% (inactive)	101%	-0.454 (inactive)	-7.6e-05 (inactive)	0.00618 (inactive)	inactive	18.8% (inactive)	17% (inactive)
COCCCN1C(=O)C(O)=C(C(C)=O)C1c1ccccn1 (configuration not stated)	686	-1.7% (inactive)	-2% (inactive)	116%	-38.3% (inactive)	116%	-0.399 (inactive)	-6.2e-05 (inactive)	0.00486 (inactive)	active; weak signal in gallbladder only	12.4% (inactive)	14.4% (inactive)
O=C(Nc1ccon1)c1cccc(S(=O)(=O)N2CCCC2)c1	307	-2.7% (inactive)	21% (inactive)	86.7%	-11.9% (inactive)	102%	-0.374 (inactive)	-1.7e-05 (inactive)	0.00556 (inactive)	inactive	13.5% (inactive)	13.6% (inactive)
Cc1ccc(CS(=O)(=O)Cc2ccc(C(=O)NCc3ccccn3)o2)cc1	454	6% (inactive)	-2.9% (inactive)	102%	8.5% (inactive)	93.1%	-0.18 (inactive)	-2.3e-05 (inactive)	0.00535 (inactive)	inactive	12% (inactive)	7.77% (inactive)
O=C1C2CCCN2C(c2ccccc2)N1c1ccc(Cl)cc1 (configuration not stated)	374	5.5% (inactive)	-14.7% (inactive)	99.5%	-25.3% (inactive)	114%	-0.424 (inactive)	-6.3e-05 (inactive)	0.00548 (inactive)	inactive	31.4% (inactive)	-130% (inactive)
